# Measurements pooled from the literature.
Compound,target or system,assay,conditions,quantity,result
Cc1cc(=O)oc2cc(OCCCCSC#N)ccc12,T47D,"cell growth or viability, SRB",,GI50,2.5 µM
O=C(C[C@@H](C(F)F)n1ccc(F)n1)N1CCC(O)(Cn2cnc3c(cnn3-c3ccc(F)cc3)c2=O)CC1,LNCaP,"cell growth or viability, CCK-8",0.1235 µM,viability,18.3%
O=C(O)c1cn(C2CC2)c2cc(N3CCNCC3)c(F)cc2c1=O,Pseudomonas aeruginosa,"microbial growth, well diffusion",20 µg/mL,inhibition zone,3 mm
Cc1ccc(-c2nn(-c3ccccc3)cc2C=Nc2c(N)nc(S)nc2O)cc1,Jurkat,cell growth or viability,48 h,CC50,13.1 µM
Cc1c(-c2ccc(N3CCc4cccc(C(=O)Nc5nc6ccccc6s5)c4C3)nc2C(=O)NCCOCCOCCOCCNc2cccc3c2C(=O)N(C2CCC(=O)NC2=O)C3=O)cnn1CC12CC3CC(CC(C3)C1)C2 (centres unmarked),MOLT-4,"cell growth or viability, MTS",48 h,IC50,0.0067 µM
O=c1[nH]ncc(NN=Cc2cn(-c3ccccc3)nc2-c2cc3ccccc3oc2=O)c1Cl,Jurkat,cell growth or viability,48 h,CC50,> 40 µM
N#CSCc1cc(=O)oc2cc(O)ccc12,T47D,"cell growth or viability, SRB",,GI50,5.9 µM
Cc1nc(Nc2ncc(C(=O)Nc3c(C)cccc3Cl)s2)cc(N2CC[C@H](O)C2)n1,SU-DHL-2,"cell growth or viability, ATP luminescence","10 µM, 72 h",inhibition,33%
